# According to ChEMBL document CHEMBL4371095, “Triazole-Based Inhibitors of the Wnt/β-Catenin Signaling Pathway Improve Glucose and Lipid Metabolisms in Diet-Induced Obese Mice” (J Med Chem, 2019):
# The source made the active and inactive calls. No cut-off for these calls is given here.
# Experiments:
# [1] = Toxicity in normal chow diet fed C57BL/6J mouse assessed as serum uric acid level at 40 mg/kg, ip administered every 2 days for 11 weeks (reference value: 4 +/- 0.2 mg/dl); type: organism-based; conditions: in vivo
# [2] = Inhibition of Wnt3a activated Wnt/beta-catenin signaling (unknown origin) expressed in HEK293 cells harboring TCF/LEF-responsive luciferase preincubated with cells followed by Wnt3a addition and measured after 24 hrs by luciferase reporter gene assay; type: cell-based; conditions: Homo sapiens
# In short: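 HEK293 cells stably carrying TOPFlash/GFP were plated at 2000/well in DMEM with 10% FBS and kept overnight at 37 °C. Compound was pin-transferred, then recombinant human Wnt-3a was added (200 ng/mL working stock). After 24 h at 37 °C, ONE-Glo luminescence was read after 30 min. IC50 is mean ± SE from three independent experiments.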
# [3] = Toxicity in high fat diet fed C57BL/6J mouse assessed as serum triglyceride level at 40 mg/kg, ip administered every 2 days for 11 weeks (reference value: 93.5 +/- 12.1 mg/dl); type: organism-based; conditions: in vivo
# Mus musculus [4] = assay: Decrease in hepatic PEPCK mRNA level in high fat diet fed C57BL/6J mouse at 40 mg/kg, ip administered every 2 days for 11 weeks by qPCR analysis; type: functional, organism-based
# In short: (§1)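 Male mice, 8 weeks old, fed a 45% kcal fat diet for 6 weeks, then dosed i.p. every 2 days in corn oil vehicle for 11 weeks. Liver mRNA of the indicated genes was quantified at sacrifice; mean ± SEM, n = 5 per group.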
# HEK293 [5] = assay: Inhibition of Wnt/beta-catenin/Axin signaling (unknown origin) expressed in HEK293 cells assessed as decrease in CycD1 mRNA level after 48 hrs by qPCR analysis; type: cell-based; conditions: Homo sapiens
# In short: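 HEK293 cells were treated with compound for 48 h, harvested in TRIzol, and Wnt target gene mRNA was quantified by qPCR.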
# [6] = Toxicity in high fat diet fed C57BL/6J mouse assessed as serum total bilirubin level at 40 mg/kg, ip administered every 2 days for 11 weeks (reference value: 0.2 mg/dl); type: organism-based; conditions: in vivo
# [7] = Cmax in mouse at 10 mg/kg, po administered as single dose by LC-MS analysis; type: ADME, organism-based; parameters: dose 10 mg/kg, route oral; conditions: in vivo
# In short: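 Compound was dissolved at 1 mg/ml in 10% Kolliphor EL and 10% polyethylene glycol in saline. Ten mice were split into intravenous and oral groups and given a single 10 mg/kg dose. Tail-vein blood was sampled at several time points and analysed by LC/MS/MS.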
# Mus musculus [8] = species: Mus musculus; assay: Inhibition of Wnt/beta-catenin/Axin signaling in mouse hepatocytes assessed as decrease in ACOT4 mRNA level at 5 uM by qPCR analysis; type: cell-based
# In short: (§2)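 Normal mouse hepatocytes were treated with 5 μM compound, and lipogenic and gluconeogenic gene mRNA was measured by qPCR; mean ± S.D. of triplicates.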
# Axin-1 (Homo sapiens) = Axin-1 (Homo sapiens) (UniProt O15169); assay: Binding affinity to Axin1 (unknown origin) by SPR analysis
# Axin-1 (Homo sapiens), sequence (O15169 whole entry): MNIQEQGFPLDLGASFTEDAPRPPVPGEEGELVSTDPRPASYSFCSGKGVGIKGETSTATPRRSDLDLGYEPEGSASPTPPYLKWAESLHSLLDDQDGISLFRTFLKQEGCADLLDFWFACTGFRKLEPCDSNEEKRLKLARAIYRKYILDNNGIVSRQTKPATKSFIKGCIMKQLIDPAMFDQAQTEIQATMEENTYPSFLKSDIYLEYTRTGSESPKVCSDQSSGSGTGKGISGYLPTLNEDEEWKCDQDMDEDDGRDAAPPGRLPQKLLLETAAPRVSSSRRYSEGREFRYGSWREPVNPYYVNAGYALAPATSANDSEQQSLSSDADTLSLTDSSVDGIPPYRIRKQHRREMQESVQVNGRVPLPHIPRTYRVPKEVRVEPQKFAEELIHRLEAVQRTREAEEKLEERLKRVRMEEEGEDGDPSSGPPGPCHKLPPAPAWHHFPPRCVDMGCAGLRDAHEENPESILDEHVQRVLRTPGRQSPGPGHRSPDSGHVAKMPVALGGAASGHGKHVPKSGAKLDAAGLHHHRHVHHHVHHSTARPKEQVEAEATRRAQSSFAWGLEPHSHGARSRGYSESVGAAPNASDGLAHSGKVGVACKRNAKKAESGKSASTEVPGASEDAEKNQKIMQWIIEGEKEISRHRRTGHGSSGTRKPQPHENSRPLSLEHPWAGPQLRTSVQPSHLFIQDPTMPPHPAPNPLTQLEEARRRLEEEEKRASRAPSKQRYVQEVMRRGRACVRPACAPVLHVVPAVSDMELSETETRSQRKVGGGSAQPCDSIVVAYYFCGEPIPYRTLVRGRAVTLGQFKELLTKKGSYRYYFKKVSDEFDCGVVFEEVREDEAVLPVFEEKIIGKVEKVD
# Mus musculus [9] = assay: Decrease in liver weight adjusted by body weight gain in high fat diet fed C57BL/6J mouse at 40 mg/kg, ip administered every 2 days for 11 weeks; type: functional, organism-based
# In short: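 Male mice, 8 weeks old, 24–27 g, given a 45% kcal fat diet for 6 weeks, then dosed i.p. every 2 days in corn oil vehicle with the diet continued. Sacrifice was about 24 h after the last dose. Liver was examined by H&E. Liver and serum triglyceride were measured by kit. Serum chemistry was included, and liver/body weight ratio was calculated.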
# [10] = Inhibition of Wnt/beta-catenin signaling (unknown origin) expressed in HEK293 cells harboring GSK3B siRNA after 24 hrs by luciferase reporter gene assay; type: cell-based; conditions: Homo sapiens, HEK293, 24 h
# [11] = Toxicity in normal chow diet fed C57BL/6J mouse assessed as serum cholesterol level at 40 mg/kg, ip administered every 2 days for 11 weeks (reference value: 183 +/- 16.6 mg/dl); type: organism-based; conditions: in vivo
# Mus musculus [12] = assay: Antidiabetic activity in high fat diet fed C57BL/6J mouse assessed as improvement in glucose tolerance at 40 mg/kg, ip administered every 2 days for 11 weeks followed by glucose-challenge and measured up to 120 mins by IPGTT; type: functional, organism-based
# In short: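 Male mice, 8 weeks old, fed a 45% kcal fat diet for 6 weeks, then dosed i.p. every 2 days in corn oil vehicle alongside the continued diet. IPGTT was done before and at the end of treatment: 6–8 h fast, then glucose 2 g/kg i.p. in saline. Tail-vein blood glucose was read by glucometer over time, and AUC was derived; mean ± SEM, n = 5 per group.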
# [13] = Toxicity in high fat diet fed C57BL/6J mouse assessed as serum creatinine level at 40 mg/kg, ip administered every 2 days for 11 weeks by Jaffe's reaction analysis (reference value: 0.3 +/- 0.02 mg/dl); type: organism-based; conditions: in vivo
# Mus musculus [14] = assay: Effect on hepatic G6pase mRNA level in normal chow diet fed C57BL/6J mouse at 40 mg/kg, ip administered every 2 days for 11 weeks by qPCR analysis; type: ADME, organism-based; conditions: in vivo
# In short: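 Male mice, 8 weeks old, kept on normal chow throughout and dosed i.p. every 2 days in corn oil vehicle for 11 weeks. Body weight gain, liver/body weight ratio, and liver mRNA of the indicated genes were measured at sacrifice; mean ± SEM, n = 5 per group where stated.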
# HEK293 [15] = assay: Inhibition of Wnt/beta-catenin signaling (unknown origin) expressed in Axin1 knock down HEK293 cells harboring TCF/LEF-responsive luciferase assessed as luminescence at 20 nM measured after 24 hrs by luciferase reporter gene assay relative to control; type: cell-based; parameters: scale not given: the % may be the effect or the level left; conditions: Homo sapiens
# In short: (§3)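 HEK293 cells were transfected with siRNA against GSK3β, Axin or CK1α using RNAiMAX for 36 h. Cells were then treated with or without compound at 20 nM for 24 h, and TCF/LEF luciferase reporter activity was read.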
# Mus musculus [16] = assay: Decrease in hepatic CycD1 mRNA level in high fat diet fed C57BL/6J mouse at 40 mg/kg, ip administered every 2 days for 11 weeks by qPCR analysis; type: functional, organism-based; in short: as §1
# Mus musculus [17] = species: Mus musculus; assay: Inhibition of Wnt/beta-catenin/Axin signaling in mouse hepatocytes assessed as decrease in PEPCK mRNA level at 5 uM by qPCR analysis; type: cell-based; in short: as §2
# Mus musculus [18] = assay: Decrease in hepatic ACOT4 mRNA level in high fat diet fed C57BL/6J mouse at 40 mg/kg, ip administered every 2 days for 11 weeks by qPCR analysis; type: functional, organism-based; in short: as §1
# HEK293 [19] = assay: Inhibition of Wnt/beta-catenin signaling (unknown origin) expressed in CK1alpha knock down HEK293 cells harboring TCF/LEF-responsive luciferase assessed as luminescence at 20 nM measured after 24 hrs by luciferase reporter gene assay relative to control; type: cell-based; parameters: scale not given: the % may be the effect or the level left; conditions: Homo sapiens; in short: as §3
# [20] = Toxicity in high fat diet fed C57BL/6J mouse assessed as serum ALT level at 40 mg/kg, ip administered every 2 days for 11 weeks (reference value: 63.3 +/- 26.9 U/L); type: organism-based; conditions: in vivo
# HepG2 = assay: Inhibition of Wnt/beta-catenin deletion mutant signaling in human HepG2 cells at 50 nM after 24 hrs by luciferase reporter gene assay; type: cell-based
# In short: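 HepG2 cells carry the CTNNB1 Δ25–140 deletion and were transfected with the TCF/LEF luciferase reporter constructs. Compound was applied and reporter luminescence measured; mean ± S.D., n = 3.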
smiles,measurement,setting,value
Cc1ccccc1-n1nnc(C(=O)Nc2ccc3ccccc3n2)c1C,Activity,[1],3.8 mg/dL
same,IC50,[2],4.1 nM
same,Activity,[3],85.3 mg/dL
same,Activity,Mus musculus [4],Active
same,inhibition,HEK293 [5],Active
same,Activity,[6],0.2 mg/dL
same,Cmax,[7],2200 ng/mL
same,inhibition,Mus musculus [8],Active
same,Activity,Axin-1 (Homo sapiens),inactive
same,Activity,Mus musculus [9],Active
same,IC50,[10],34 nM
same,Activity,[11],194 mg/dL
same,Activity,Mus musculus [12],Active
same,Activity,[13],0.2 mg/dL
same,Activity,Mus musculus [14],Non-Toxic
same,Activity,HEK293 [15],41%
same,Activity,Mus musculus [16],Active
same,inhibition,Mus musculus [17],Active
same,Activity,Mus musculus [18],Active
same,Activity,HEK293 [19],52%
same,Activity,[20],21 U/L
same,inhibition,HepG2,inactive
